Laboratory results: ChEMBL document CHEMBL1155671, “New circulin macrocyclic polypeptides from Chassalia parvifolia” (J Nat Prod, 2000)
Positions of bridges follow the written chain, without caps; N, C: chain ends. Residues, ends and D or L forms follow the SMILES beside them.

Assays:
Format in all cases: functional, organism-based
[1] = system: Human immunodeficiency virus 1; experiment: Antiviral activity against HIV1 SK1 in human CEM-SS cells assessed as inhibition of virus-induced cytopathic effect by XTT assay; conditions: Human immunodeficiency virus 1, CEM-SS
How it was run: (§1)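 Peptide samples dissolved in 100% DMSO or H2O-DMSO (3:1), then diluted to test concentrations. Tested in an in vitro XTT tetrazolium-based cell assay for protection against the cytopathic effects of productive HIV-1 infection. EC50 is the concentration giving 50% protection, determined separately for each virus strain and target cell line pairing.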

[2] = system: Human immunodeficiency virus 1; experiment: Antiviral activity against HIV1 214 in human CEM-SS cells assessed as inhibition of virus-induced cytopathic effect by XTT assay; conditions: Human immunodeficiency virus 1, CEM-SS; how it was run: as §1
[3] = system: Human immunodeficiency virus 1; experiment: Antiviral activity against HIV1 G in human CEM-SS cells assessed as inhibition of virus-induced cytopathic effect by XTT assay; conditions: Human immunodeficiency virus 1, CEM-SS; how it was run: as §1
[4] = system: Human immunodeficiency virus 1; experiment: Antiviral activity against HIV1 G9106 in human MT2 cells assessed as inhibition of virus-induced cytopathic effect by XTT assay; conditions: Human immunodeficiency virus 1, G9106, MT2; how it was run: as §1
[5] = system: Human immunodeficiency virus 1; experiment: Antiviral activity against HIV1 H1122 in human MT2 cells assessed as inhibition of virus-induced cytopathic effect by XTT assay; conditions: Human immunodeficiency virus 1, MT2; how it was run: as §1
[6] = system: Human immunodeficiency virus 1; experiment: Antiviral activity against HIV1 N119 in human CEM-SS cells assessed as inhibition of virus-induced cytopathic effect by XTT assay; conditions: Human immunodeficiency virus 1, CEM-SS; how it was run: as §1
[7] = system: Human immunodeficiency virus 1; experiment: Antiviral activity against HIV1 A17 in human MT2 cells assessed as inhibition of virus-induced cytopathic effect by XTT assay; conditions: Human immunodeficiency virus 1, A17, MT2; how it was run: as §1
[8] = system: Human immunodeficiency virus 1; experiment: Antiviral activity against HIV1 RF in human CEM-SS cells assessed as inhibition of virus-induced cytopathic effect by XTT assay; conditions: Human immunodeficiency virus 1, RF; how it was run: as §1
[9] = system: Human immunodeficiency virus 1; experiment: Antiviral activity against HIV1 3B in human MT2 cells assessed as inhibition of virus-induced cytopathic effect by XTT assay; conditions: Human immunodeficiency virus 1, 3B; how it was run: as §1
[10] = system: Human immunodeficiency virus 1; experiment: Antiviral activity against HIV1 205 in human CEM-SS cells assessed as inhibition of virus-induced cytopathic effect by XTT assay; conditions: Human immunodeficiency virus 1, CEM-SS; how it was run: as §1
[11] = system: Human immunodeficiency virus 1; experiment: Antiviral activity against HIV1 3B in human CEM-SS cells assessed as inhibition of virus-induced cytopathic effect by XTT assay; conditions: Human immunodeficiency virus 1, 3B; how it was run: as §1

CC[C@H](C)[C@@H]1NC(=O)[C@H](C)NC(=O)[C@H](C)NC(=O)[C@H](CO)NC(=O)[C@H]([C@@H](C)CC)NC(=O)[C@@H]2CSSC[C@@H]3NC(=O)[C@H](C(C)C)NC(=O)[C@H](CCCCN)NC(=O)[C@H](CC(N)=O)NC(=O)[C@H](CCCCN)NC(=O)[C@@H]4CSSC[C@H](NC(=O)[C@H](CO)NC(=O)[C@H](CCC(=O)O)NC(=O)CNC(=O)[C@H](CSSC[C@H](NC(=O)CNC1=O)C(=O)N[C@@H](CO)C(=O)N4)NC(=O)[C@@H]1CCCN1C(=O)[C@H]([C@@H](C)CC)NC(=O)[C@H](C)NC(=O)[C@H](CCCNC(=N)N)NC(=O)[C@H](Cc1ccc(O)cc1)NC3=O)C(=O)N[C@@H](C(C)C)C(=O)N[C@@H](Cc1c[nH]c3ccccc13)C(=O)N[C@@H]([C@@H](C)CC)C(=O)N1CCC[C@H]1C(=O)N2 [CIRCULIN F] (cyclo(AAIGCSCKNKVCYRAIPCGESCVWIPCIS); disulfide 5-18, 7-22, 12-27) gave an EC50 [1] of 50 nM, an EC50 [2] of 50 nM and an EC50 [3] of 50 nM. For the same compound, the EC50 [4] was 50 nM, the EC50 [5] was 50 nM and the EC50 [6] was 50 nM. The EC50 [7] was 50 nM, the EC50 [8] was 50 nM and the EC50 [9] was 50 nM. The EC50 [10] was 50 nM.
CC[C@H](C)[C@@H]1NC(=O)[C@H](CCCCN)NC(=O)[C@H](CC(=O)O)NC(=O)[C@H](Cc2cnc[nH]2)NC(=O)[C@H](Cc2ccc(O)cc2)NC(=O)[C@@H]2CSSC[C@@H]3NC(=O)[C@@H]4CCCN4C(=O)[C@H]([C@@H](C)CC)NC(=O)[C@H](Cc4c[nH]c5ccccc45)NC(=O)[C@H](C(C)C)NC(=O)[C@@H]4CSSC[C@H](NC(=O)[C@H](CCCCN)NC(=O)[C@H](CSSC[C@H](NC(=O)[C@@H]5CCCN5C1=O)C(=O)NCC(=O)N[C@@H](CCC(=O)O)C(=O)N[C@@H](CO)C(=O)N4)NC(=O)[C@H](CC(N)=O)NC(=O)[C@H](Cc1ccccc1)NC(=O)[C@H](C(C)C)NC(=O)[C@H](CO)NC(=O)[C@H]([C@@H](C)O)NC(=O)[C@H](CC(C)C)NC3=O)C(=O)N[C@@H](CCC(=O)O)C(=O)N[C@@H](CC(N)=O)C(=O)N[C@@H](CCCCN)C(=O)N[C@@H](C(C)C)C(=O)N2 [CIRCULIN E] (cyclo(CENKVCYHDKIPCGESCVWIPCLTSVFNCK); disulfide 1-17, 6-22, 13-29) gave an EC50 [1] of 50 nM, an EC50 [2] of 50 nM and an EC50 [3] of 50 nM. The EC50 [4] was 50 nM, the EC50 [5] was 50 nM and the EC50 [6] was 50 nM. The EC50 [7] was 50 nM, the EC50 [8] was 50 nM and the EC50 [9] was 50 nM. It also gave an EC50 [10] of 50 nM.
CC[C@H](C)[C@@H]1NC(=O)[C@@H]2CSSC[C@@H]3NC(=O)[C@H](C(C)C)NC(=O)[C@H](CCCCN)NC(=O)[C@H](CO)NC(=O)[C@H](CCCCN)NC(=O)[C@@H]4CSSC[C@H](NC(=O)[C@H](CO)NC(=O)[C@H](CCC(=O)O)NC(=O)CNC(=O)[C@H](CSSC[C@H](NC(=O)CNC(=O)[C@H](C)NC(=O)[C@H](C(C)C)NC(=O)[C@H](CO)NC(=O)[C@H]([C@@H](C)O)NC1=O)C(=O)N[C@@H](CO)C(=O)N4)NC(=O)[C@@H]1CCCN1C(=O)[C@H]([C@@H](C)CC)NC(=O)CNC(=O)[C@H](CC(N)=O)NC(=O)[C@H](CCCNC(=N)N)NC(=O)[C@H](Cc1ccc(O)cc1)NC3=O)C(=O)N[C@@H](C(C)C)C(=O)N[C@@H](Cc1ccccc1)C(=O)N[C@@H]([C@@H](C)CC)C(=O)N1CCC[C@H]1C(=O)N2 [CIRCULIN C] (cyclo(AGCSCKSKVCYRNGIPCGESCVFIPCITSV); disulfide 3-17, 5-21, 10-26) showed an EC50 [1] of 51 nM, an EC50 [2] of 213 nM and an EC50 [3] of 111 nM. It also gave an EC50 [4] of 67 nM, an EC50 [11] of 73 nM and an EC50 [5] of 48 nM. The EC50 [6] was 241 nM, the EC50 [7] was 247 nM and the EC50 [8] was 165 nM. For the same compound, the EC50 [9] was 200 nM and the EC50 [10] was 155 nM.
